Experiments:
[1] = target: T1, UDP-glucuronosyltransferase 1A3 (Homo sapiens, UniProt P35503); test: Activity of human UGT1A3 expressed in microsomes isolated from baculovirus infected insect cell assessed as enzyme-mediated compound formation treated with [14C]-rivoglitazone at 20 uM after 4 hrs by radio-HPLC/LC-MS/MS analysis in presence of UDPGA, UDPGA/SAM
T1 sequence (P35503 whole entry): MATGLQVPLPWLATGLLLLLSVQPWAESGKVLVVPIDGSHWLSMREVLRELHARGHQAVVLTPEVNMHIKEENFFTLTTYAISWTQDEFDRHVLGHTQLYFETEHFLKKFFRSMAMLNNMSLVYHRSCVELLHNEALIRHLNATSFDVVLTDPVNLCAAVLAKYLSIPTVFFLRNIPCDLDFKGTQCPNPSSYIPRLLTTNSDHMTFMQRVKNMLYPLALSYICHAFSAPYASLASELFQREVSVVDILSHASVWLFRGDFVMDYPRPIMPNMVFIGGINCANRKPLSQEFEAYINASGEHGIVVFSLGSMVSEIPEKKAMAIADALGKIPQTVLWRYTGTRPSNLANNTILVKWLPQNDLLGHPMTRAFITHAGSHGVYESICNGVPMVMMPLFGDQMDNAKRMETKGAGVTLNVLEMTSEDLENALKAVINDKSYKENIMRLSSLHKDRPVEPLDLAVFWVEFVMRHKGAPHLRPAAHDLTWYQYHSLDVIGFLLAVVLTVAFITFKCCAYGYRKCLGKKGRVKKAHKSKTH

Liver microsome [2] = test: Drug metabolism in human liver microsomes assessed as formation of 3-(4-((6-methoxy-1-methyl-1H-benzo[d]imidazol-2-yl)methoxy)phenyl)-2-(methylthio)propanamide at 20 uM after 2 hrs by radio-HPLC/LC-MS/MS analysis in presence of NADPH-generating system/SAM; format: ADME
Cytochrome P450 2C19 = Cytochrome P450 2C19 (Homo sapiens, UniProt P33261); test: Activity of human CYP2C19 expressed in microsomes isolated from baculovirus infected insect cell assessed as enzyme-mediated 2-((4-((2,4-dioxothiazolidin-5-yl)methyl)phenoxy)methyl)-1-methyl-1H-benzo[d]imidazol-6-yl hydrogen sulfate formation at 20 uM after 2 hrs by radio-HPLC/LC-MS/MS analysis; format: ADME
Sequence of Cytochrome P450 2C19 (P33261 whole entry): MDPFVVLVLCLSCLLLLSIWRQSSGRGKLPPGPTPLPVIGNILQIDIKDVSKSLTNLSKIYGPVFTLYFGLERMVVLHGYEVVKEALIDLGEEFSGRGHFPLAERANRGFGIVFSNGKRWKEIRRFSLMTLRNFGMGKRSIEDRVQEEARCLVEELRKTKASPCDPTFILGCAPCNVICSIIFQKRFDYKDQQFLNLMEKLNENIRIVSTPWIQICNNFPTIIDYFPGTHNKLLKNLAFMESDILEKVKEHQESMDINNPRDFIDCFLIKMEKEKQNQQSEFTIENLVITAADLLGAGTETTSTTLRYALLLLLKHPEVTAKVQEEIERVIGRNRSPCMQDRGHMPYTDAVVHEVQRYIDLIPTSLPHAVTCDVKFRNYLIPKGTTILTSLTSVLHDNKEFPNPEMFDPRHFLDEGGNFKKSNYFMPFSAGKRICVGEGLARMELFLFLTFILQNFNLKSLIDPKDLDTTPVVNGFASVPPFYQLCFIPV
Summary of the method: (§1)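 Baculovirus/insect-cell microsomes expressing single human CYPs, 1 mg/ml protein, with 50 mM potassium phosphate (pH 7.4) or 100 mM Tris-HCl (pH 7.5). NADPH-generating system: 2 mM NADP⁺, 20 mM glucose 6-phosphate, 2 units/ml G6PDH, 10 mM MgCl₂. [¹⁴C]rivoglitazone at 20 μM, 2 h at 37°C with shaking. Control used insect-cell control supersomes. Stopped with acetonitrile; supernatant concentrated under nitrogen; metabolites analysed by radio-HPLC, LC-MS and LC-MS/MS.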

Liver microsome [3] = test: Drug metabolism in human liver microsomes assessed as formation of 3-(4-((6-methoxy-1-methyl-1H-benzo[d]imidazol-2-yl)methoxy)phenyl)-2-(methylsulfonyl)propanamide at 20 uM after 2 hrs by radio-HPLC/LC-MS/MS analysis in presence of NADPH-generating system/SAM; format: ADME
Liver microsome [4] = test: Drug metabolism in human liver microsomes assessed as formation of 2-((4-((2,4-dioxothiazolidin-5-yl)methyl)phenoxy)methyl)-1-methyl-1H-benzo[d]imidazol-6-yl hydrogen sulfate at 20 uM by radio-HPLC/LC-MS/MS analysis; format: ADME
Liver microsome [5] = test: Drug metabolism in human liver microsomes assessed as formation of (2S,3S,4S,5R,6R)-3,4,5-trihydroxy-6-(5-(4-((6-methoxy-1-methyl-1H-benzo[d]imidazol-2-yl)methoxy)benzyl)-2,4-dioxothiazolidin-3-yl)tetrahydro-2H-pyran-2-carboxylic acid at 20 uM after 4 hrs by radio-HPLC/LC-MS/MS analysis in presence of UDPGA and UDPGA/SAM; format: ADME
Cytochrome P450 2C9 = Cytochrome P450 2C9 (Homo sapiens, UniProt P11712); test: Activity of human CYP2C9 expressed in microsomes isolated from baculovirus infected insect cell assessed as enzyme-mediated 2-mercapto-3-(4-((6-methoxy-1-methyl-1H-benzo[d]imidazol-2-yl)methoxy)phenyl)propanoic acid formation at 20 uM after 2 hrs by radio-HPLC/LC-MS/MS analysis in presence of NADPH-generating system; format: ADME
Sequence of Cytochrome P450 2C9 (P11712 whole entry): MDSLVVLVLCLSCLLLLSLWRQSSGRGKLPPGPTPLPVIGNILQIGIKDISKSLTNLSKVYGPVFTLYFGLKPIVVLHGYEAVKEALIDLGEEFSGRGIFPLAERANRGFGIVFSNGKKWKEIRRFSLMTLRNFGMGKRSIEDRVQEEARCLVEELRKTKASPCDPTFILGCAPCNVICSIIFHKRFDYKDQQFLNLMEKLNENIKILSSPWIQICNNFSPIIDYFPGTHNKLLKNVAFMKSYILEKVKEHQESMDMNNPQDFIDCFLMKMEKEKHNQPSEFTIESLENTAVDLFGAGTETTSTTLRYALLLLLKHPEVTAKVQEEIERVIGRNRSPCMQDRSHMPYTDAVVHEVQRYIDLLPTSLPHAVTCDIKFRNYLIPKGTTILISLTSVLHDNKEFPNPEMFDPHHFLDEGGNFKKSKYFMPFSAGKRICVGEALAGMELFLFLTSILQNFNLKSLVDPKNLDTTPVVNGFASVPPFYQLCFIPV
Summary of the method: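 Baculovirus-insect-cell microsomes expressing the human CYP (1 mg/ml protein) were incubated with [14C]rivoglitazone (20 μM) in 50 mM potassium phosphate (pH 7.4) or 100 mM Tris-HCl (pH 7.5) with an NADPH-generating system (2 mM NADP+, 20 mM glucose 6-phosphate, 2 units/ml G6PDH, 10 mM MgCl2) for 2 h at 37°C. Insect-cell control supersomes served as the control. Reactions were stopped with acetonitrile, and the concentrated supernatants were analysed by radio-HPLC, LC-MS and LC-MS/MS.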

Cytochrome P450 2C8 = target: T2, Cytochrome P450 2C8 (Homo sapiens, UniProt P10632); test: Activity of human CYP2C8 expressed in microsomes isolated from baculovirus infected insect cell assessed as enzyme-mediated 3-(4-((6-methoxy-1-methyl-1H-benzo[d]imidazol-2-yl)methoxy)phenyl)-2-(methylthio)propanamide formation at 20 uM after 2 hrs by radio-HPLC/LC-MS/MS analysis in presence of NADPH-generating system/SAM; format: ADME
T2 sequence (P10632 whole entry): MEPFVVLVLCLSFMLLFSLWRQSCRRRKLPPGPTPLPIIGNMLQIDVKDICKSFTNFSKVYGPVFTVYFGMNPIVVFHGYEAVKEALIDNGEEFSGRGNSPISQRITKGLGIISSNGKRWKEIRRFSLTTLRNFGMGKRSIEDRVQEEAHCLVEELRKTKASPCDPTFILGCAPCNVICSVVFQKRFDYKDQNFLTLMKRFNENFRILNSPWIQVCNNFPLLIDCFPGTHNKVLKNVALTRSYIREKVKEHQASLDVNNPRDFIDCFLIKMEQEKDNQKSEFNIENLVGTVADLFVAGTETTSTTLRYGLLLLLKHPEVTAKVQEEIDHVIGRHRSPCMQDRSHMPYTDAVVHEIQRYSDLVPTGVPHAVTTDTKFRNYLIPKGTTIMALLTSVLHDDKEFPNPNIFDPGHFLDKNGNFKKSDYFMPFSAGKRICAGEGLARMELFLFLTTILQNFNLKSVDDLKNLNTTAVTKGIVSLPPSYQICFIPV

Cytochrome P450 1A2 = target: T3, Cytochrome P450 1A2 (Homo sapiens, UniProt P05177); test: Activity of human CYP1A2 expressed in microsomes isolated from baculovirus infected insect cell assessed as enzyme-mediated 2-hydroxy-3-(4-((6-methoxy-1-methyl-1H-benzo[d]imidazol-2-yl)methoxy)phenyl)propanamide formation at 20 uM after 2 hrs by radio-HPLC/LC-MS/MS analysis in presence of NADPH-generating system and NADPH-generating system/SAM; format: ADME
T3 sequence (P05177 whole entry): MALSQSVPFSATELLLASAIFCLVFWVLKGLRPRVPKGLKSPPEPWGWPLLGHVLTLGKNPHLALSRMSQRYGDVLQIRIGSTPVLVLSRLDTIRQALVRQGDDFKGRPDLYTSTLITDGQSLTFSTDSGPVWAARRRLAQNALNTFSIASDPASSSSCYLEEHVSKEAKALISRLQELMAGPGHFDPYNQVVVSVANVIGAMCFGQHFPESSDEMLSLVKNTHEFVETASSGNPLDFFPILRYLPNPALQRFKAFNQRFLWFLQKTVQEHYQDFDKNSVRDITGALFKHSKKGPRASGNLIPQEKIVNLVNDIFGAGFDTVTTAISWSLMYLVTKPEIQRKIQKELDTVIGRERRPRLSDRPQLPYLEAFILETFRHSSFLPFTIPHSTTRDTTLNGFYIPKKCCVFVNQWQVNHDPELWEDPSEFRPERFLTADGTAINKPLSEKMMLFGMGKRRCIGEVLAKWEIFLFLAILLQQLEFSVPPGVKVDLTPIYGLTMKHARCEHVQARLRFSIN
Summary of the method: as §1

Drug metabolism [1]	Drug metabolism (Liver microsome [2])	Drug metabolism (Cytochrome P450 2C19)	Drug metabolism (Liver microsome [3])	Drug metabolism (Liver microsome [4])	Drug metabolism (Liver microsome [5])	Drug metabolism (Cytochrome P450 2C9)	Drug metabolism (Cytochrome P450 2C8)	Drug metabolism (Cytochrome P450 1A2)	Structure (SMILES)
metabolite_detected	–	–	–	–	–	–	–	–	COc1ccc2nc(COc3ccc(CC(S)C(=O)O)cc3)n(C)c2c1 (centres undefined)
–	metabolite_detected	metabolite_not_detected	metabolite_detected	metabolite_not_detected	metabolite_detected	metabolite_detected	metabolite_not_detected	metabolite_detected	COc1ccc2nc(COc3ccc(C[14CH]4SC(=O)NC4=O)cc3)n(C)c2c1.Cl (racemic)

— ChEMBL document CHEMBL3526048, “In vitro metabolism of rivoglitazone, a novel peroxisome proliferator-activated receptor γ agonist, in rat, monkey, and human liver microsomes and freshly isolated hepatocytes” (Drug Metab Dispos, 2011)
